Measurements from ChEMBL document CHEMBL5260794, “Synthesis and biological evaluation of a new class of benzothiazines as neuroprotective agents” (Eur J Med Chem, 2017).
pIC50: −log10 of the molar value. One block for each compound: values may come before it. The source made the active and inactive calls. No cut-off for these calls is given here.

What was measured:
SH-SY5Y [1] = assay: Neuroprotective activity against glutamate-induced toxicity in human SH-SY5Y cells assessed as reduction in ROS production at 0.1 to 10 uM by DCFH-DA staining based assay; type: functional, cell-based; conditions: dose 0.1-10 µM, time 24.0 hrs, TDE = time-dependent effect
In short: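 SH-SY5Y cells loaded with DCFH-DA (5 μM, 30 min) and washed before treatment. Pretreated 1 h with compound (0.1-10 μM), then glutamate 50 mM. Fluorescence (ex 485/em 535 nm) read at 1 h or 24 h and expressed as % inhibition of glutamate-induced ROS. 4 independent experiments.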

SH-SY5Y [2] = assay: Neuroprotective activity against glutamate-induced toxicity in human SH-SY5Y cells assessed as reduction in grade 2 to 3 toxicity at 10 uM pretreated for 1 hr followed by glutamate challenge measured after 24 hrs by phase-contrast light microscopic analysis; type: functional, cell-based; conditions: time 25.0 hrs
In short: (§1)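 SH-SY5Y cells attached 24 h, then pretreated 1 h with compound (0.1-10 μM) before glutamate 50 mM for 24 h. Viability by MTT. Morphology under phase-contrast microscope, scored by the USP 28 grade scale (0-4). Mean ± SEM of 4 independent experiments run in triplicate or quadruplicate, ANOVA with Dunnett test.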

SH-SY5Y [3] = assay: Neuroprotective activity against 6-OHDA-induced toxicity in human SH-SY5Y cells assessed as reduction in condensed and fragmented nuclei at 0.1 uM pretreated for 1 hr followed by 6-OHDA challenge measured after 2 hrs by DAPI staining based assay relative to control; type: functional, cell-based; conditions: time 3.0 hrs
SH-SY5Y [4] = assay: Neuroprotective activity against glutamate-induced toxicity in human SH-SY5Y cells assessed as reduction in cell rounding at 10 uM pretreated for 1 hr followed by glutamate challenge measured after 24 hrs by phase-contrast light microscopic analysis; type: functional, cell-based; conditions: time 25.0 hrs; in short: as §1
Rattus norvegicus [5] = species on record: Rattus norvegicus; assay: Inhibition of transient voltage-dependent sodium current in Wistar rat brain piriform cortex layer at 50 uM by whole cell patch clamp method relative to control; type: functional
SH-SY5Y [6] = assay: Neuroprotective activity against 6-OHDA-induced toxicity in human SH-SY5Y cells assessed as cell viability at 0.1 uM pretreated for 1 hr followed by 6-OHDA challenge measured after 2 hrs by MTT assay; type: functional, cell-based; conditions: time 3.0 hrs
SH-SY5Y [7] = assay: Neuroprotective activity against 6-OHDA-induced toxicity in human SH-SY5Y cells assessed as reduction in ROS production at 0.1 uM pretreated for 1 hr followed by 6-OHDA challenge measured after 2 hrs by DCFH-DA staining based assay; type: functional, cell-based; conditions: time 3.0 hrs
Rattus norvegicus [8] = species on record: Rattus norvegicus; assay: Neuroprotective activity against oxygen glucose deprivation/reperfusion-induced Wistar rat cortical brain assessed as reduction in glutamate release by measuring minimal effective concentration; type: functional
In short: (§2)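 Male Wistar rat cortical slices (400 μm) in oxygenated ACSF, pH 7.4, 1 h at room temperature, then 30 min at 37 °C. OGD for 30 min in glucose-free ACSF with 11 mM sucrose under 95% N₂/5% CO₂. Compound added in the reoxygenation buffer. Glutamate and LDH release measured. Mean ± SEM of at least four experiments, ANOVA with Dunnett test.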

Rattus norvegicus [9] = species on record: Rattus norvegicus; assay: Neuroprotective activity against oxygen glucose deprivation/reperfusion-induced Wistar rat cortical brain assessed as reduction in LDH release relative to control; type: functional; parameters: concentration or dose not given beside the values; in short: as §2
[10] = Cytotoxicity against human SH-SY5Y cells assessed as cell viability at 10 uM measured after 24 hrs by MTT assay; type: toxicity, cell-based
In short: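 SH-SY5Y cells (RPMI 1640, 10% FBS, 37 °C, 5% CO₂, exponential growth) seeded 8 x 10⁴ cells/mL and left to attach 24 h, then exposed to compound alone for 24 h. MTT viability read. Morphology graded 0-4 on the USP 28 scale under phase contrast. Compound diluted from DMSO stock in PBS, final DMSO <0.01%.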

SH-SY5Y [11] = assay: Neuroprotective activity against glutamate-induced toxicity in human SH-SY5Y cells assessed as reduction in ROS production measured after 24 hrs by DCFH-DA staining based assay; type: functional, cell-based; conditions: dose 0.1-10 µM
In short: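 Human SH-SY5Y neuroblastoma cells were preloaded with DCFH-DA (5 μM, 30 min) and washed in PBS. They were then pretreated for 1 h with compound (0.1-10 μM; DMSO stock diluted in PBS, final DMSO <0.01%) and challenged with glutamate (50 mM). Fluorescence (ex 485/em 535 nm) was read at 24 h and expressed as % inhibition of glutamate-induced ROS. Data are mean ± SEM of 4 experiments run in triplicate or quadruplicate.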

SH-SY5Y [12] = assay: Neuroprotective activity against 6-OHDA-induced toxicity in human SH-SY5Y cells assessed as reduction in condensed and fragmented nuclei at 10 uM pretreated for 1 hr followed by 6-OHDA challenge measured after 2 hrs by DAPI staining based assay relative to control; type: functional; parameters: scale not given: the % may be the effect or the level left; conditions: time 3 hrs
In short: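 DAPI staining of SH-SY5Y cells pretreated 1 h with compound at 10 μM, then given 6-OHDA 55 μM for 2 h. Condensed or fragmented nuclei scored as apoptotic. Mean ± SEM of 4 independent experiments.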

Rattus norvegicus [13] = species on record: Rattus norvegicus; assay: Neuroprotective activity against oxygen glucose deprivation/reperfusion-induced Wistar rat cortical brain assessed as concentration required to reduce glutamate release by measuring efficacy window; type: functional; in short: as §2
SH-SY5Y [14] = assay: Neuroprotective activity against glutamate-induced toxicity in human SH-SY5Y cells assessed as reduction in cell detachment at 10 uM pretreated for 1 hr followed by glutamate challenge measured after 24 hrs by phase-contrast light microscopic analysis; type: functional, cell-based; conditions: time 25.0 hrs; in short: as §1
SH-SY5Y [15] = assay: Neuroprotective activity against glutamate-induced toxicity in human SH-SY5Y cells assessed as reduction in G0/G1 phase cells at 10 uM pretreated for 1 hr followed by glutamate challenge measured after 24 hrs by propidium staining based flow cytometry; type: functional, cell-based; conditions: time 25.0 hrs
In short: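 SH-SY5Y cells (2.5 x 10⁵ cells/mL) pretreated 1 h with compound, then given glutamate 50 mM for 24 h. Cells fixed in 70% ethanol (30 min, 4 °C), held at -20 °C for at least 24 h, stained with propidium iodide. Flow cytometry on at least 1x10⁴ cells, cell-cycle phases and sub-G₀/G₁ fraction quantified. 4 independent experiments.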

Rattus norvegicus [16] = species on record: Rattus norvegicus; assay: Inhibition of high voltage-activated calcium current in Wistar rat brain piriform cortex assessed as blockade of barium current by whole cell patch clamp method; type: functional
In short: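 Acutely dissociated P15-P22 Wistar rat piriform cortex neurons recorded whole-cell at holding -70 mV. 5 mM Ba²⁺ was the charge carrier, with a Cs methanesulfonate pipette. HVA currents evoked by step or ramp protocols from -60 mV. Compound applied by local perfusion (DMSO 0.02-0.67%). Peak I_Ba amplitude tracked over time, and concentration-response fitted with the sum of two Hill functions.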

Rattus norvegicus [17] = species on record: Rattus norvegicus; assay: Neuroprotective activity against oxygen glucose deprivation/reperfusion-induced Wistar rat cortical brain assessed as reduction in LDH release by measuring minimal effective concentration; type: functional; in short: as §2
SH-SY5Y [18] = assay: Neuroprotective activity against 6-OHDA-induced toxicity in human SH-SY5Y cells assessed as reduction in ROS production by DCFH-DA staining based assay; type: functional, cell-based; conditions: dose 0.1-10 µM
In short: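 SH-SY5Y cells loaded with DCFH-DA (5 μM, 30 min) and washed. Pretreated 1 h with compound (0.1-10 μM), then 6-OHDA 55 μM. Fluorescence (ex 485/em 535 nm) read at 1 h or 24 h and expressed as % inhibition of 6-OHDA-induced ROS. 4 independent experiments.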

Rattus norvegicus [19] = species on record: Rattus norvegicus; assay: Neuroprotective activity against oxygen glucose deprivation/reperfusion-induced Wistar rat cortical brain assessed as reduction in glutamate release relative to control; type: functional; parameters: concentration or dose not given beside the values; in short: as §2
Rattus norvegicus [20] = species on record: Rattus norvegicus; assay: Neuroprotective activity against oxygen glucose deprivation/reperfusion-induced Wistar rat cortical brain assessed as concentration required to reduce LDH release by measuring efficacy window; type: functional; in short: as §2

pIC50 (Rattus norvegicus [16]): 5.36
Structure (SMILES): CCCN(CCC)/C(C)=N/C1=Nc2ccccc2CS1
Activity (SH-SY5Y [1]): Tde | Activity (SH-SY5Y [2]): Active | Activity (SH-SY5Y [3]): Active | Activity (SH-SY5Y [4]): Active | inhibition in vivo at 50 µM (Rattus norvegicus [5]): 15.9% | Activity (SH-SY5Y [6]): Active | Activity (SH-SY5Y [7]): Active | MEC (Rattus norvegicus [8]): 1 µM | Activity (Rattus norvegicus [9]): 58.2% | viability reduction at 24 h, 10 µM [10]: 10% | Activity (SH-SY5Y [11]): Dose-Dependent Effect | Activity (SH-SY5Y [12]): >20% | Efficacy (Rattus norvegicus [13]): 0.1 µM | Activity (SH-SY5Y [14]): Active | Activity (SH-SY5Y [15]): Active | MEC (Rattus norvegicus [17]): 0.1 µM | Activity (SH-SY5Y [18]): Dose-Dependent Effect | Activity (Rattus norvegicus [19]): 90.5% | Efficacy (Rattus norvegicus [20]): 0.1 µM

pIC50 (Rattus norvegicus [16]): 5.27
Structure (SMILES): CCN(CC)/C(C)=N/C1=Nc2ccccc2CS1
Activity (SH-SY5Y [1]): Tde | Activity (SH-SY5Y [2]): Active | Activity (SH-SY5Y [3]): Active | Activity (SH-SY5Y [4]): Active | inhibition in vivo at 50 µM (Rattus norvegicus [5]): 51.9% | Activity (SH-SY5Y [6]): Active | Activity (SH-SY5Y [7]): Active | MEC (Rattus norvegicus [8]): 0.1 µM | Activity (Rattus norvegicus [9]): 72.4% | viability reduction at 24 h, 10 µM [10]: 10% | Activity (SH-SY5Y [11]): Dose-Dependent Effect | Activity (SH-SY5Y [12]): >20% | Efficacy (Rattus norvegicus [13]): 0.1 µM | Activity (SH-SY5Y [14]): Active | Activity (SH-SY5Y [15]): Active | MEC (Rattus norvegicus [17]): 0.1 µM | Activity (SH-SY5Y [18]): Dose-Dependent Effect | Activity (Rattus norvegicus [19]): 100% | Efficacy (Rattus norvegicus [20]): 0.1 µM
